In ChEMBL document CHEMBL4028906, “Allosteric Inhibitors of SHP2 with Therapeutic Potential for Cancer Treatment” (J Med Chem, 2017):
Active and inactive are the calls of the source. The rule behind the calls is not given here.

Experiments:
MV4-11 = experiment: Antiproliferative activity against human MV4-11 cells at 3 to 6 uM after 2 days by CellTiter-Glo assay; assay type: functional, cell-based
How it was run: (§1)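 3000 cells/well in 96-well plates, grown overnight, then inhibitor at indicated concentrations for 2 days (48 h). Viability by CellTiter-Glo; mean±s.d., n=3.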

MOLM-13 = experiment: Antiproliferative activity against human MOLM13 cells at 3 to 6 uM after 2 days by CellTiter-Glo assay; assay type: functional, cell-based; how it was run: as §1
KMS-11 = experiment: Antiproliferative activity against human KMS11 cells at 3 to 6 uM after 2 days by CellTiter-Glo assay; assay type: functional, cell-based; how it was run: as §1
[1] = Inhibition of SHP2 N58S mutant (unknown origin); parameters: species or system Homo sapiens
KG-1a = experiment: Antiproliferative activity against human KG1a cells at 3 to 6 uM after 2 days by CellTiter-Glo assay; assay type: functional, cell-based; how it was run: as §1
SF-268 = experiment: Effect on YAP gene expression in human SF268 cells at 10 to 20 uM after 2 hrs by qRT-PCR analysis; assay type: functional, cell-based
How it was run: (§2)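 SF268 cells exposed to DMSO, 10 μM or 20 μM inhibitor for 2 h. RNA extracted, reverse-transcribed, and CTGF, CYR61, ANKRD1 and YAP mRNA quantified by qPCR; mean±s.d., n=3.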

[2] = target: T1, Tyrosine-protein phosphatase non-receptor type 11 (Homo sapiens) (UniProt Q06124); experiment: Allosteric inhibition of SHP2 in human NCI-H661 cells assessed as downregulation of phosphorylated AKT levels at 2.5 to 20 uM after 2 hrs by Western blot analysis; assay type: cell-based
T1 sequence (whole entry): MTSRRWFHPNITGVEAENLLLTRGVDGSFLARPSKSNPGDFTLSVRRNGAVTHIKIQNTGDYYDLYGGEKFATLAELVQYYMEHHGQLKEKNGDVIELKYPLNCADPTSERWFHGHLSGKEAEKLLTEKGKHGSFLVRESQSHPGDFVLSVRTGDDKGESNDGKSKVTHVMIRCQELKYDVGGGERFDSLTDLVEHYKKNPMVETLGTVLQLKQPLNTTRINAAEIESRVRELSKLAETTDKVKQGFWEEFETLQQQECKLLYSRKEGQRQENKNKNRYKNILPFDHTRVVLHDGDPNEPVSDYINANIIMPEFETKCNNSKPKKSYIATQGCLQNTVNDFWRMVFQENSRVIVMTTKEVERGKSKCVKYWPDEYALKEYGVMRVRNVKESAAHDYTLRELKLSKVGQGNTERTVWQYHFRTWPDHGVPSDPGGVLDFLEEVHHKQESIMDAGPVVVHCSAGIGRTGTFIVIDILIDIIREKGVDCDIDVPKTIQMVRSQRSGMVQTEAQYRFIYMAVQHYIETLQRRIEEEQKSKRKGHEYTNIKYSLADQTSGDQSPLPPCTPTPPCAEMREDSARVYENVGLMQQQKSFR
How it was run: (§3)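 NCI-H661 cells in 6-well plates exposed to inhibitor 2 h at 37 °C. RIPA lysates separated by SDS-PAGE, transferred to PVDF, milk-blocked, probed overnight at 4 °C for pERK1/2, ERK1/2, pAKT and AKT. Repeated at least three times.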

Homo sapiens [3] = species: Homo sapiens; experiment: Selectivity ratio of IC50 for VHR (unknown origin) expressed in Escherichia coli BL21(DE3) to IC50 for SHP2 E76A mutant (unknown origin) expressed in Escherichia coli BL21(DE3)
How it was run: (§4)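 Ratio of IC50 values from one DIFMUP fluorescence assay (Ex/Em 358/455), room temperature, 0.1 M sodium acetate pH 5.0. His-tagged SHP2 E76A (1.5 nM) or counter-phosphatase purified from E. coli, preincubated 20 min with compound (eight 3-fold dilutions), then DIFMUP added for 20 min. DIFMUP was at Km for each counter-phosphatase. Duplicates; IC50 from at least three independent experiments.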

[4] = target: M-phase inducer phosphatase 1 (Homo sapiens, UniProt P30304); experiment: Inhibition of CDC25A (unknown origin) expressed in Escherichia coli BL21(DE3) using DIFMUP as substrate preincubated for 20 mins followed by substrate addition measured after 20 mins by phosphatase assay
Sequence of M-phase inducer phosphatase 1 (P30304 whole entry): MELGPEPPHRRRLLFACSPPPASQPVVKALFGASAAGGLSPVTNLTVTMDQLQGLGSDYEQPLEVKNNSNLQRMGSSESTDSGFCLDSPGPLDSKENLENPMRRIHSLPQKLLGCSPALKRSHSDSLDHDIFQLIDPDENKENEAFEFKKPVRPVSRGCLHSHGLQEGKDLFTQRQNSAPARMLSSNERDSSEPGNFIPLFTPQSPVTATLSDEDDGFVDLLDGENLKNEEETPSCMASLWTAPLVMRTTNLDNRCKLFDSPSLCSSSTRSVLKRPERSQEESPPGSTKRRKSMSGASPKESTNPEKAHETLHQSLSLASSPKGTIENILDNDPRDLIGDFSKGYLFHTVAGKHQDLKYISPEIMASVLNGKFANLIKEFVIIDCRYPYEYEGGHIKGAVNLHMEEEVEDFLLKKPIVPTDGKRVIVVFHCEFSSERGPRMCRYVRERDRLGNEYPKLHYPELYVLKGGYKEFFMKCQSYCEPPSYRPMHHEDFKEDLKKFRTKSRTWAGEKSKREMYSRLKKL
How it was run: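 Phosphatases purified from E. coli and run as for SHP2 E76A: 20 min room-temperature preincubation with compound in 0.1 M sodium acetate pH 5.0, then DIFMUP at each enzyme's Km, 20 min, fluorescence 358/455 nm. Eight 3-fold dilutions in duplicate; IC50 from at least three independent experiments.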

[5] = AUC in nu/nu nude mouse at 10 mg/kg, po measured up to 24 hrs postdose by LC/MS/MS analysis; assay type: ADME, organism-based; parameters: dose 10 mg/kg, time < 24 hr, route oral; details: in vivo
How it was run: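 Female nu/nu nude mice dosed IV via tail vein at 5 mg/kg or orally at 10 mg/kg. Blood sampled at 0.083, 0.25, 0.5, 1, 2, 4, 8 and 24 h post-dose (orbital sinus, terminal cardiac puncture; EDTA-2K). Plasma separated at 4 °C, precipitated with acetonitrile containing internal standard, quantified by LC/MS/MS.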

Homo sapiens [6] = species: Homo sapiens; experiment: Selectivity ratio of IC50 for PTP1B (unknown origin) expressed in Escherichia coli BL21(DE3) to IC50 for SHP2 E76A mutant (unknown origin) expressed in Escherichia coli BL21(DE3); how it was run: as §4
[7] = target: T1, Tyrosine-protein phosphatase non-receptor type 11 (Homo sapiens); experiment: Allosteric inhibition of SHP2 in human SF268 cells assessed as downregulation of YAP-mediated CYR61 gene expression ay 10 to 20 uM after 2 hrs by qRT-PCR analysis; assay type: cell-based; how it was run: as §2
NCI-H1975 [8] = experiment: Antiproliferative activity against human NCI-H1975 cells at 3 to 6 uM after 2 days by CellTiter-Glo assay; assay type: functional, cell-based; how it was run: as §1
K562 = experiment: Antiproliferative activity against human K562 cells at 3 to 6 uM after 2 days by CellTiter-Glo assay; assay type: functional, cell-based; how it was run: as §1
[9] = target: T1, Tyrosine-protein phosphatase non-receptor type 11 (Homo sapiens); experiment: Allosteric inhibition of SHP2 in human NCI-H1975 cells harboring EGFR T790M mutant assessed as downregulation of ERK1/2 phosphorylation at 10 uM after 2 hrs by DAPI-based fluorescence microscopic analysis; assay type: cell-based
How it was run: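 NCI-H1975 cells grown overnight on coverslips, then 10 μM inhibitor for 2 h. Fixed in 4% PFA, permeabilized with 0.4% Triton X-100, BSA-blocked. Phospho-ERK1/2 antibody applied overnight at 4 °C, fluorescent secondary 1 h at room temperature, DAPI mount, fluorescence microscopy. Repeated at least three times.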

KOPN-8 = experiment: Antiproliferative activity against human KOPN8 cells at 3 to 6 uM after 2 days by CellTiter-Glo assay; assay type: functional, cell-based; how it was run: as §1
NCI-H1975 [10] = experiment: Antiproliferative activity against human NCI-H1975 cells assessed as reduction in colony formation at 2.5 to 10 uM after 2 weeks by soft agar assay; assay type: functional, cell-based
How it was run: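 NCI-H1975 cells at 10,000/well in 0.4% agarose over a 1% low-melt agarose base layer (6-well). Inhibitor at varying concentrations, replenished twice weekly. After 2 weeks, colonies stained with iodonitrotetrazolium chloride and counted; mean±s.d., n=3.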

[11] = target: T1, Tyrosine-protein phosphatase non-receptor type 11 (Homo sapiens); experiment: Allosteric inhibition of SHP2 in human NCI-H661 cells assessed as downregulation of phosphorylated ERK1/2 levels at 2.5 to 20 uM after 2 hrs by Western blot analysis; assay type: cell-based; how it was run: as §3
NCI-H1838 = experiment: Antiproliferative activity against human NCI-H1838 cells at 3 to 6 uM after 2 days by CellTiter-Glo assay; assay type: functional, cell-based; how it was run: as §1

With `CC1(N)CCN(c2nc(-c3ccc4cc(Br)ccc4c3)cs2)CC1` the Activity (MV4-11) was “Active”, the Activity (MOLM-13) was “Active” and the Activity (KMS-11) was “Active”. The IC50 [1] was 1.2 µM, the Activity (KG-1a) was “Active” and the Activity (SF-268) was “inactive”. For the same compound, the inhibition [2] was “Active”, the Ratio IC50 (Homo sapiens [3]) was greater than 30 and the IC50 [4] was 27.5 µM. For the same compound, the AUC at 24 h [5] was 9.86 µM·h, the Ratio IC50 (Homo sapiens [6]) was greater than 30 and the inhibition [7] was “Active”. For the same compound, the Activity (NCI-H1975 [8]) was “Active”, the Activity (K562) was “Active” and the inhibition [9] was “Active”. The Activity (KOPN-8) was “Active”, the Activity (NCI-H1975 [10]) was “Active” and the inhibition [11] was “Active”. For the same compound, the Activity (NCI-H1838) was “Active”.
